Measured values reported in ChEMBL document CHEMBL3877315, “Synthesis, biological evaluation and molecular docking analysis of 2-phenyl-benzofuran-3-carboxamide derivatives as potential inhibitors of Staphylococcus aureus Sortase A” (Bioorg Med Chem, 2017).

Experiment: Inhibition of Staphylococcus aureus Sortase A delta 59 mutant using Abz-LPATG-Dnp as substrate preincubated for 1 hr followed by substrate addition measured after 30 mins by HPLC method
In short: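 His6-tagged SrtA59 expressed from pET28 in E. coli, IPTG-induced, Ni-NTA purified. Enzyme 5 µM was pre-incubated with inhibitor in DMSO (final 12.5~200 µM) for 1 h at 37 °C in 50 mM Tris-HCl pH 7.5, 150 mM NaCl, 5 mM CaCl₂, 0.05% Tween 20. Abz-LPATG-Dnp added at 10 µM final; stopped with HCl. G-Dnp peak area read at 355 nm by reverse-phase HPLC and compared with no-inhibitor control. IC50 taken at 50% decrease; three repeats.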

| Molecule | IC50 |
| --- | --- |
| CC(C)CNC(=O)c1c(-c2ccc(COC(=O)Cc3ccc(O)c(O)c3)cc2)oc2ccccc12 | 30.8 µM |
| CC(=O)Nc1cccc(OCc2ccc(-c3oc4ccccc4c3C(=O)NCC(C)C)cc2)c1 | 148 µM |
| CCCCNC(=O)c1c(-c2ccc(COc3ccc(C(=O)OC)cc3)cc2)oc2ccccc12 | > 200 µM |
| CC(C)CNC(=O)c1c(-c2ccc(COC(=O)Cc3ccc(C(F)(F)F)cc3)cc2)oc2ccccc12 | > 200 µM |
| CC(C)CNC(=O)c1c(-c2ccc(COC(=O)/C=C/c3ccc(O)cc3)cc2)oc2ccccc12 | 158 µM |
| CC(=O)Nc1ccc(OCc2ccc(-c3oc4ccccc4c3C(=O)NCC(C)C)cc2)cc1 | 171 µM |
| CC(=O)c1cccc(OCc2ccc(-c3oc4ccccc4c3C(=O)NCC(C)C)cc2)c1 | 148 µM |
| CC(C)CNC(=O)c1c(-c2ccc(COc3ccc(Cl)cc3)cc2)oc2ccccc12 | > 200 µM |
| CCCCNC(=O)c1c(-c2ccc(COC(=O)c3ccc(O)cc3)cc2)oc2ccccc12 | 186 µM |
| CC(C)CNC(=O)c1c(-c2ccc(COC(=O)c3ccc(O)cc3)cc2)oc2ccccc12 | 43 µM |
| CC(C)CNC(=O)c1c(-c2ccc(COc3cccc(O)c3)cc2)oc2ccccc12 | 86.4 µM |
| CC(C)CNC(=O)c1c(-c2ccc(COC(=O)c3cc(O)cc(O)c3)cc2)oc2ccccc12 | 34.5 µM |
| CC(C)CNC(=O)c1c(-c2ccc(COc3ccc(S(C)(=O)=O)cc3)cc2)oc2ccccc12 | 132 µM |
| CC(C)CNC(=O)c1c(-c2ccc(COC(=O)c3ccccc3[N+](=O)[O-])cc2)oc2ccccc12 | > 200 µM |
| CC(C)CNC(=O)c1c(-c2ccc(COC(=O)Cc3ccccc3O)cc2)oc2ccccc12 | 89 µM |
| Cc1ccc(OCc2ccc(-c3oc4ccccc4c3C(=O)NCC(C)C)cc2)cc1 | > 200 µM |
| Para-Hydroxymercuribenzoic acid | 130 µM |
| CC(C)CNC(=O)c1c(-c2ccc(COC(=O)c3ccccc3O)cc2)oc2ccccc12 | 76.4 µM |
| CC(C)CNC(=O)c1c(-c2ccc(COC(=O)c3cccc(O)c3)cc2)oc2ccccc12 | 50.6 µM |

| Molecule | IC50 |
| --- | --- |
| CC(C)CNC(=O)c1c(-c2ccc(COC(=O)Cc3ccc(O)cc3)cc2)oc2ccccc12 | 84 µM |
| CC(C)CNC(=O)c1c(-c2ccc(COc3ccc(CO)cc3)cc2)oc2ccccc12 | 121 µM |
| CC(C)CNC(=O)c1c(-c2ccc(COC(=O)c3ccc(N)cc3)cc2)oc2ccccc12 | 52.3 µM |
| CC(C)CNC(=O)c1c(-c2ccc(COC(=O)Cc3ccc([N+](=O)[O-])cc3)cc2)oc2ccccc12 | > 200 µM |
| COc1cc(OC)cc(C(=O)OCc2ccc(-c3oc4ccccc4c3C(=O)NCC(C)C)cc2)c1 | 62 µM |
| CC(C)CNC(=O)c1c(-c2ccc(COC(=O)c3ccc(O)c(O)c3)cc2)oc2ccccc12 | 39.6 µM |
| COc1cc(C(=O)OCc2ccc(-c3oc4ccccc4c3C(=O)NCC(C)C)cc2)cc(OC)c1OC | 55.2 µM |
| CC(C)CNC(=O)c1c(-c2ccc(COC(=O)c3ccc(N(C)C)cc3)cc2)oc2ccccc12 | > 200 µM |
| CC(C)CNC(=O)c1c(-c2ccc(COC(=O)c3ccc(S)cc3)cc2)oc2ccccc12 | 89.1 µM |
| CC(C)CNC(=O)c1c(-c2ccc(COC(=O)c3ccc([N+](=O)[O-])c(O)c3)cc2)oc2ccccc12 | 60.6 µM |
| CC(C)CNC(=O)c1c(-c2ccc(COc3ccc(C#N)cc3)cc2)oc2ccccc12 | 97 µM |
| CC(C)CNC(=O)c1c(-c2ccc(COC(=O)Cc3cccc(O)c3)cc2)oc2ccccc12 | 76.3 µM |
| CCCCNC(=O)c1c(-c2ccc(COc3ccc(S(C)(=O)=O)cc3)cc2)oc2ccccc12 | > 200 µM |
| CC(C)CNC(=O)c1c(-c2ccc(COC(=O)c3ccc(F)cc3)cc2)oc2ccccc12 | > 200 µM |
| CC(C)CNC(=O)c1c(-c2ccc(COC(=O)Cc3cccc(C(F)(F)F)c3)cc2)oc2ccccc12 | > 200 µM |
| CCCCNC(=O)c1c(-c2ccc(COC(=O)c3ccc(O)c(O)c3)cc2)oc2ccccc12 | 66 µM |
| CC(C)CNC(=O)c1c(-c2ccc(COC(=O)c3ccc(O)cc3O)cc2)oc2ccccc12 | 57 µM |
| CC(C)CNC(=O)c1c(-c2ccc(COC(=O)c3ccccc3)cc2)oc2ccccc12 | 158 µM |
| CC(C)CNC(=O)c1c(-c2ccc(COc3cccc(C=O)c3)cc2)oc2ccccc12 | 89 µM |
